Measured values from ChEMBL document CHEMBL1128578, “Synthesis and cytotoxicity of novel lignans” (J Med Chem, 1995).

Key:
GLC4 cell line [1] = experiment: Cytotoxic effect against GLC4 (human small cell lung carcinoma cell line) using the microculture tetrazolium (MTT) assay based on 2 hr incubation; type: functional
How it was run: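 GLC4 SCLC cells (suspension, RPMI 1640 + 10% heat-inactivated FCS, 37 °C, 5% CO2), exponential phase, >90% viable; 3750 cells/well. Compounds diluted from 200× DMSO stocks (≤0.25% DMSO final), up to 100 μM; exposed 2 h, washed three times, then cultured 4 days. MTT 3 h 45 min, formazan in DMSO, A520; IC50 from % growth inhibition, triplicate separate experiments.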

GLC4 cell line [2] = experiment: Cytotoxic effect against GLC4 (human small cell lung carcinoma cell line) using the microculture tetrazolium (MTT) assay based on continuous incubation; type: functional
How it was run: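 GLC4 cells in exponential growth (>90% viable by trypan blue) seeded at 3750/well in RPMI 1640 + 10% FCS; compounds from 200× DMSO stocks, final DMSO ≤0.25%, top concentration 100 μM, present continuously for 4 days at 37 °C, 5% CO2. MTT added for 3 h 45 min, formazan dissolved in DMSO, absorbance 520 nm; IC50 = 50% growth inhibition; n=3 separate experiments.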

| Compound | IC50 (GLC4 cell line [1]; Homo sapiens, GLC4, 2 h) [µM] | IC50 (GLC4 cell line [2]; Homo sapiens, GLC4) [µM] | IC50 (GLC4 cell line [1]; glc4) [µM] | IC50 (GLC4 cell line [2]; glc4) [µM] |
| --- | --- | --- | --- | --- |
| COc1cc([C@@H]2c3cc4c(cc3[C@H](O)[C@H]3COC(=O)[C@H]23)OCO4)cc(OC)c1O | 3.1 | 0.03 | – | – |
| COc1cc([C@@H]2c3cc4c(c(OC)c3[C@H](O)[C@H]3COC(=O)[C@H]23)OCO4)cc(OC)c1OC | 0.25 | 0.06 | – | – |
| CC1CCC(C(C)C)C(O[C@@H]2OC(=O)[C@H](Cc3ccc4c(c3)OCO4)[C@H]2Cc2ccc3c(c2)OCO3)C1 (stereo partly drawn) | – | 44 | – | – |
| COc1cc(C[C@H]2C(=O)O[C@@H](OC3CC(C)CCC3C(C)C)[C@@H]2C(Sc2ccccc2)(Sc2ccccc2)c2ccc3c(c2)OCO3)ccc1OCc1ccccc1 (stereo partly drawn) | – | > 100 | – | – |
| COc1cc([C@@H](O)[C@H]2C(=O)O[C@@H](OC3CC(C)CCC3C(C)C)[C@@H]2C(=O)c2ccc3c(c2OC)OCO3)cc(OC)c1OC (stereo partly drawn) | 7.2 | 1.7 | – | – |
| COc1cc([C@@H](O)[C@H]2C(=O)O[C@@H](OC3CC(C)CCC3C(C)C)[C@@H]2C2(c3ccc4c(c3OC)OCO4)SCCCS2)cc(OC)c1OCc1ccccc1 (stereo partly drawn) | – | 48 | – | – |
| COc1cc([C@@H](O)[C@H]2C(=O)O[C@@H](OC3CC(C)CCC3C(C)C)[C@@H]2C2(c3ccc4c(c3OC)OCO4)SCCCS2)cc(OC)c1OC (stereo partly drawn) | 75 | 8.8 | – | – |
| O=C1C[C@@H](C2(c3ccc4c(c3)OCO4)SCCCS2)CO1 | – | 36 | – | – |
| CO[C@@H]1OC(=O)[C@H](Cc2ccc3c(c2)OCO3)[C@H]1C(Sc1ccccc1)(Sc1ccccc1)c1ccc2c(c1)OCO2 | – | > 100 | – | – |
| CC1CCC(C(C)C)C(O[C@@H]2OC(=O)[C@H](Cc3ccc4c(c3)OCO4)[C@H]2C(Sc2ccccc2)(Sc2ccccc2)c2ccc3c(c2)OCO3)C1 (stereo partly drawn) | – | 40 | – | – |
| COc1cc([C@@H](O)[C@H]2C(=O)O[C@@H](OC3CC(C)CCC3C(C)C)[C@@H]2C2(c3ccc(O)c(O)c3OC)SCCCS2)cc(OC)c1OCc1ccccc1 (stereo partly drawn) | > 100 | 10 | – | – |
| COc1cc([C@@H]2c3cc4c(cc3[C@H](O[C@@H]3O[C@H](CO)[C@@H](O)[C@H](O)[C@H]3O)[C@H]3COC(=O)[C@H]23)OCO4)cc(OC)c1OC | 58 | 10 | – | – |
| COc1cc(C[C@H]2C(=O)OC[C@@H]2Cc2ccc3c(c2)OCO3)ccc1O | > 100 | 6.5 | – | – |
| COc1c(C2([C@@H]3CC(=O)O[C@H]3OC3CC(C)CCC3C(C)C)SCCCS2)ccc2c1OCO2 (stereo partly drawn) | – | 29 | – | – |
| COc1ccc(C[C@H]2[C@H](OC3CC(C)CCC3C(C)C)OC(=O)[C@@H]2Cc2ccc(OC)c(OC)c2)cc1OC (stereo partly drawn) | – | 35 | – | – |
| COc1c(C2([C@H]3COC(=O)C3)SCCCS2)ccc2c1OCO2 | – | 54 | – | – |
| COc1cc([C@@H]2c3cc4c(cc3C[C@H]3COC(=O)[C@@H]32)OCO4)cc(OC)c1OC [DESOXYPODOPHYLLOTOXIN] | 0.12 | 0.008 | – | – |
| COc1cc([C@@H]2c3cc4c(cc3[C@@H](O[C@@H]3O[C@@H]5CO[C@@H](C)O[C@H]5[C@H](O)[C@H]3O)[C@H]3COC(=O)[C@H]23)OCO4)cc(OC)c1O [ETOPOSIDE] | 4 | 0.82 | – | – |
| COc1cc([C@@H]2c3cc4c(cc3[C@H](O)[C@H]3COC(=O)[C@H]23)OCO4)cc(OC)c1OC [PODOFILOX] | 0.15 | 0.06 | – | – |
| COc1cc([C@@H]2c3cc4c(cc3[C@@H](O[C@@H]3O[C@@H]5CO[C@@H](c6cccs6)O[C@H]5[C@H](O)[C@H]3O)[C@H]3COC(=O)[C@H]23)OCO4)cc(OC)c1O [TENIPOSIDE] | 2.8 | 0.48 | – | – |
| CISPLATIN | – | – | 4.6 | 1.1 |
